Screening results (PubChem)
MrgX1 antag – antagonists of human MrgX1 receptor, primary screen, HEK293 cells, Fluo-4 calcium flux. Mas-related G-protein coupled receptor member X1 (Homo sapiens), Q96LB2. BAM8-22 antagonism; hits give low values. B-score at 10 µM. actives 1.3% (n = 310,000). AID 588676, 2011;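 active means calcium-response B-score plate-corrected more than 3 library SD below zero, starting fluorescence within 5 deviations, no agonist response on first addition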;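 further: peak minus trough fluorescence over baseline after final BAM8-22 challenge near maximal dose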
Target sequence (Q96LB2 whole entry, looked up): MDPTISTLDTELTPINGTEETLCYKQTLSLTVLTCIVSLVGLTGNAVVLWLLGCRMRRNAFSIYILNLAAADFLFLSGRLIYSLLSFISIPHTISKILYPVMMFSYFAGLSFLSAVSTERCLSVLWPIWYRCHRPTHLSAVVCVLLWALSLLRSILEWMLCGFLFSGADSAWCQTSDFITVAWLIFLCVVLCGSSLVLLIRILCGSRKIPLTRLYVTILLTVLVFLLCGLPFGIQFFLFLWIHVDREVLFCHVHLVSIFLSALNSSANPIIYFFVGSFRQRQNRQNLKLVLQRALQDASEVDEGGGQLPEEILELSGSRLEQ
MrgX1 PAM – positive allosteric modulators of MrgX1, primary screen, HEK293 cells, Fluo-4 calcium flux; actives 0.63% (n = 310,000); B-score at 10 µM; AID 588675, 2011; FDSS; hits give high values;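 active means plate-corrected calcium response at least 3 library SD above typical, normal starting fluorescence, not activating the receptor alone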;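 further: compound read alongside a low EC10 to EC30 dose of BAM8-22 agonist; peak minus trough fluorescence over baseline measured at the second addition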
RGS4 pot – RGS4 potentiators or activators, primary screen, cell-based, HEK293 M3R inducible RGS4, calcium flux; AID 463111, 2010; carbachol calcium flux Fluo4; hits give low values; actives 0.92% (n = 310,000); B-score at 10 µM;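 active means B-score of the integrated calcium signal more than 4 SD below the library mean, with starting fluorescence not abnormally high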;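 further: negative B-score means reduced calcium response which marks RGS4 activation or potentiation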
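test system = M3R-expressing HEK293 line, RGS4 induced by doxycycline | probe or stimulus = carbachol at ECmax as muscarinic agonist stimulus | timing = dye loading 30 min 37 °C, buffer rest 30 min RT | signal = calcium dye Fluo4 fluorescence | evaluation = B score from integrated fluorescence ratio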
MrgX1 agonist – agonists of human MrgX1 receptor, primary screen, HEK293 cells, Fluo-4 calcium flux. AID 588627, 2011. actives 0.44% (n = 310,000). Fluo-4 calcium fluorescence, agonist mode; hits give high values. B-score at 10 µM. Mas-related G-protein coupled receptor member X1 (Homo sapiens), Q96LB2;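 active means calcium response B-score plate-corrected fluorescence ratio at least 3 library SD, with starting fluorescence B-score inside 5 SD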
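Test system: Stable human MrgX1 HEK293 cell line | Schedule: Overnight plating before 1 h dye loading | Read-out basis: Baseline-normalised fluorescence change ratio, B-scored | Detection: Kinetic calcium dye fluorescence, Fluo-4 NW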
RGS4 inh – RGS4 inhibitors, primary screen, cell-based, HEK293 M3R inducible RGS4, calcium flux; actives 0.45% (n = 310,000); Regulator of G-protein signaling 4 (Homo sapiens), P49798; B-score at 10 µM; Fluo-4 calcium flux; hits give high values; triggered by carbachol at its EC20;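 active means B-score, a plate-corrected calcium signal, over three deviations above library mean, with baseline fluorescence within five deviations of library mean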;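 further: RGS4 expression induced by doxycycline in cells with stable M3 receptor; B-score is computed from the integrated fluorescence ratio over baseline after carbachol; higher B-score means a larger calcium signal and so more RGS4 inhibition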
Target sequence (P49798 whole entry, looked up): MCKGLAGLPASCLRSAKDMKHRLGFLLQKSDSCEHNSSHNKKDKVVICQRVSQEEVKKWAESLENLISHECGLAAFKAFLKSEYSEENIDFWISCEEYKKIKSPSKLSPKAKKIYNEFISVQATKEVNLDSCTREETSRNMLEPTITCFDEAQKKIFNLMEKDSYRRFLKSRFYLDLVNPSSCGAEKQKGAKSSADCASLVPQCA
Active calls of the source: *; i = inactive; · = no result given. Compounds with a hit are over-represented: about 3.5% of the library has one in this group of screens.

SMILES | MrgX1 antag | MrgX1 PAM | RGS4 pot | MrgX1 agonist | RGS4 inh
CCOC(=O)c1sc(N)c(C#N)c1COC(=O)CNC(=O)c1cc(OC)c(OC)c(OC)c1 | -6.6* | i | i | i | i
COc1ccc(/C=C2\SC(N3CCc4ccccc4C3)=NC2=O)cc1 | -4.7* | i | i | i | i
O=C(O)c1ccccc1-c1ccc(/C=C2\SC(=O)N(c3ccccc3)C2=O)o1 | i | i | i | i | i
CC(=O)OC1CC[C@@]2(C)C(CCC3C2CC(=O)[C@@]2(C)C3CC3CC(C)=CC(=O)C32)C1 (stereo partly specified) | i | i | i | i | i
CC1(C)CC(=O)C2=C(C1)OC(N)=C(C#N)C21C(=O)N(Cc2ccccc2Cl)c2ccccc21 (stereo unspecified) | i | 8.7* | i | i | i
CN1C2CCC1/C(=C\c1ccccc1)C(=O)/C2=C\c1ccccc1 | i | 12* | i | i | i
CC(C)CN(C(=O)c1nn(C)c(=O)c2ccccc12)c1nc2ccccc2s1 | i | 7* | i | i | i
Cc1ccc(/C=C2\C(=O)ON=C2c2ccccc2)o1 | i | i | i | i | i
CN(C)c1ccc(C2C=C(c3ccc(Cl)cc3OC(F)F)Nc3ncnn32)cc1 (stereo unspecified) | i | i | i | 40* | i
CCCOc1ccc(N)cc1N | -6.7* | i | i | i | i
Cc1sc(N(C(=O)CCc2ccccc2)c2ccc(C(=O)O)cc2)nc1-c1ccccc1 | i | i | i | i | i
Cc1cc(N2CCCC2)nc(N2C3CCC2CC(O)(c2ccc(F)cc2)C3)n1 (stereo unspecified) | i | 8* | i | i | i
COCCNC(=O)c1cccc(OC2CCN(C(C)COc3ccccc3)CC2)c1 (stereo unspecified) | i | i | i | 32* | i
CCOC(=O)CC(=O)CSc1nc(C)cc(-c2cccnc2)c1C#N | i | i | i | i | i
COc1ccc(-c2cc(C3CC3)nc(SCC(=O)c3cccs3)c2C#N)cc1 | i | i | i | i | i
COc1ccc(S(=O)(=O)Nc2c(NC3CCCCC3)c3ccccc3oc2=O)cc1 | i | i | i | i | i
Cn1c(CN2CCCC2)nc2cc(NC(=O)COc3ccc([N+](=O)[O-])cc3)ccc21 | i | i | i | i | i
Cc1ccc(NC(=O)C2C3C=CC(O3)C2C(=O)O)c(C)c1 (stereo unspecified) | i | i | i | i | i
CCCS(=O)(=O)c1c(S(=O)(=O)CCC)c2cnccn2c1C(=O)c1ccc(CC)cc1 | i | i | i | i | i
CC(C)C(=O)Nc1ccc(C(=O)NNC(=S)NC(=O)c2cccs2)cc1 | i | i | i | i | i
CN1CCN(CCC=C2c3ccccc3Sc3ccc(S(=O)(=O)N(C)C)cc32)CC1 | i | i | · | i | ·
Cc1ccc(-c2nc(NC(=O)c3ccc(S(=O)(=O)N(CCC#N)CCC#N)cc3)sc2-c2ccccc2)cc1 | i | i | i | i | i
CC[C@H](C)[C@@H]1NC(=O)c2cc([N+](=O)[O-])cc(I)c2SC[C@@H](C(N)=O)NC(=O)[C@H](CCCCN)NC1=O | -6.6* | i | · | i | ·
Cc1nc2c(C)cccn2c1/C(O)=C1\C(=O)C(=O)N(CCN(C)C)C1c1ccncc1 (stereo unspecified) | i | i | i | i | i
O=C1c2cccc3c([N+](=O)[O-])ccc(c23)C(=O)N1c1ccccn1 | i | i | -7.8* | i | i
SMILES | MrgX1 antag | MrgX1 PAM | RGS4 pot | MrgX1 agonist | RGS4 inh
C=CCN(c1ccccc1)S(=O)(=O)c1ccc2c(c1)N(C(C)=O)CCO2 | i | i | i | i | i
CC(=O)c1ccc(-n2cc(-c3ccc(C(C)(C)C)cc3)[n+]3c2SCCC3)cc1 | i | i | -9.6* | i | i
Cc1ccccc1-c1nc2sc3c(c2c(=O)n1N)CCCC3 | i | 18* | i | i | i
Cc1ccc(S(=O)(=O)Oc2ccc(/C=C3/C(=N)N4C(=NC3=O)SN=C4S(C)(=O)=O)cc2)cc1 | i | 17* | i | i | i
CCCCCCCC(=O)NNC(=O)Cc1ccccc1 | -6.9* | i | i | i | i
COc1ccc(N2CCN(C(=O)COC(=O)CCOc3ccccc3C)CC2)cc1 | i | i | i | i | i
O=C1NC(=Nc2ccccc2Cl)S/C1=C\c1cc([N+](=O)[O-])ccc1O | i | i | i | i | i
O=[N+]([O-])c1ccc(NC(=S)NCCc2ccc(F)cc2)cc1 | i | i | i | 30* | i
CC(C)[C@H](NS(=O)(=O)c1ccccc1)C(=O)OCC(=O)Nc1ccccc1Sc1ccccc1 | -6.4* | i | i | i | i
CN(C)CCCN1C(=O)C(O)=C(C(=O)c2cccs2)C1c1cccc([N+](=O)[O-])c1 (stereo unspecified) | i | 6.6* | i | i | i
COc1ccccc1OCCOCCOc1ccc(C)cc1[N+](=O)[O-] | -7* | i | i | i | i
Cc1ccc(S(=O)(=O)N(C)C)cc1NC(=O)COC(=O)c1ccc2c(c1)NC(=O)CS2 | i | i | i | i | i
CN(C)c1ccc(/C=C(\C#N)C(=O)Nc2nc3c(s2)CCN(Cc2ccccc2)C3)cc1 | i | i | i | 50* | i
CCCCc1c(C(=O)O)cc(OC)cc1C(=O)O | i | i | i | i | i
Cc1nonc1CC(=O)N1CCCC(C(=O)c2cccc(C(F)(F)F)c2)C1 (stereo unspecified) | i | i | i | i | i
C[C@@H](C(=O)Nc1ccc2ccccc2c1)[C@H]1C[C@]1(C)[C@H](NS(=O)(=O)c1ccccc1)c1ccccc1 | i | i | · | i | ·
Cc1cccc(-n2c(CNC(=O)c3ccc(S(=O)(=O)N(C)C)cc3)nnc2SCC(=O)Nc2ccc(F)cc2)c1 | i | i | -8.1* | i | i
CCN(CC)CCCNC(=O)C1CCN(C(=O)c2cc3sccc3n2Cc2ccc(F)cc2)CC1 | -6* | i | i | i | i
CCOC(=O)C(CC)(CCC(=O)O)c1csc(Nc2ccc(C)cc2)n1 (stereo unspecified) | -7.4* | i | i | i | i
CC(C)(C)[C@H]1C=C(C(=O)N2CCN(Cc3ccccc3)CC2)O[C@@H](OCc2ccc(CO)cc2)C1 | i | 7.4* | i | i | i
CCn1nc(C)c(CNC(=O)c2cc(COc3ccc(C)nc3)on2)c1C | i | i | i | i | i
